The record followed here is ChEMBL document CHEMBL1139261, “Synthesis and biological evaluation of a series of tangeretin-derived chalcones” (Bioorg Med Chem Lett, 2009).

Molecules are shown by their SMILES. The source made the active and inactive calls. The calls are words filed in the database; no cut-off is given here. A value given as a limit tells only on which side of the number the result lay.

Assay [1] deals with KB. The assay can be described thus: Growth inhibition of human KB cells […] after 72 hrs by MTS assay. It is filed as functional. The essentials:
(§1)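 KB human buccal carcinoma cells incubated with chalcone for 72 h. Growth read by MTS assay and expressed as percent inhibition of cell growth.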

Assay [2] deals with Leishmania donovani. Kind of assay: Antileishmanial activity against Leishmania donovani MHOM/ET/1967/HU3 (LV9) promastigotes after 72 hrs by MTT assay. It is filed as functional, organism-based. The essentials: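 Promastigotes of L. donovani LV9 clone (MHOM/ET/67/HU3) exposed to drug for 72 h. Viability read by MTT assay and IC50 derived.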
Assay [3] in a line: Inhibition of tubulin assembly at 200 uM. An outline of the steps: (§2)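 Tubulin assembly followed by the Zavala and Guenard method, with compounds tested at 0.1 mg/ml (about 2 × 10^-4 M). IC50 is expressed as a ratio to the deoxypodophyllotoxin IC50.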
In assay [4] the test system is Leishmania amazonensis. Kind of assay: Antileishmanial activity against Leishmania amazonensis LV9 ([…]/M1841) amastigotes infected in mouse macrophage after 30 hrs by MTT assay. It is filed as functional, organism-based. An outline of the steps: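 Intracellular amastigotes of L. amazonensis LV9 (MPROB/BR/1972/M1841), isolated from lesions and purified, grown inside murine macrophages. Compounds incubated with infected macrophages for 30 h. IC50 reported.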

Assay [5] has as its system KB. Kind of assay: Antiproliferative activity against human KB cells after 72 hrs by MTS assay. It is filed as functional, cell-based.
The subject of assay [6] is HL-60. The assay can be described thus: Induction of apoptosis in human HL60 cells assessed as fold activation of caspase 3/7 at 100 nM. It is filed as functional. The essentials:
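HL60 human leukemia cells; caspase 3/7 activation measured using DEVD-AMC substrate; reported as fold activation at the optimal compound concentration.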

A short description of assay [7]: Inhibition of tubulin assembly assessed as ratio of IC50 for drug to IC50 for deoxypodophyllotoxin.
The nature of assay [8]: Inhibition of tubulin assembly. The essentials: as §2
Assay [9] concerns P388. Kind of assay: Cytotoxicity against mouse P388 cells. It is filed as functional, cell-based.
Assay [10] concerns HL-60. The assay can be described thus: Induction of apoptosis in human HL60 cells assessed as fold activation of caspase 3/7 at 10 uM. It is filed as functional. The essentials: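 HL60 human leukemia cells treated with compound. Caspase 3/7 activity measured with DEVD-AMC substrate and given as fold activation at the optimal compound concentration.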
Assay [11] is described as follows: Selectivity index, ratio of IC50 for mouse macrophage to IC50 for Leishmania amazonensis LV9 ([…]/M1841) amastigotes. An outline of the steps:
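Selectivity index is the IC50 for cytotoxicity against murine macrophages divided by the IC50 against L. amazonensis LV9 intracellular amastigotes. Amastigotes were assayed after 30 h incubation of infected macrophages with drug.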

In assay [12] the test system is KB. The assay can be described thus: Cytotoxicity against human KB cells. It is filed as functional, cell-based. An outline of the steps:
as §1

Regarding `COc1ccc(/C=C/C(=O)c2c(OC)c(OC)c(OC)c(OC)c2OC)cc1O`, the “inhibition (INH)” value in [1] stood at 22%. The compound also showed an IC50 in assay [2] of 20 µM. In assay [3], the inhibition was less than 30%.
Consider `COc1ccc(/C=C/C(=O)c2cc(OC)c(OC)c(OC)c2)cc1[N+](=O)[O-]`, for which, in [1], the “inhibition (INH)” value is 44%. The compound also came in with an IC50 in [2] of 2.8 µM. The outcome in assay [4] was inactive.
Consider `COc1ccc(/C=C/C(=O)c2cc(OC)c(OC)c(OC)c2)cc1O`, for which the results for the IC50 in assay [5] and in [8] were 17 nM and 4.3 µM, respectively. Moreover, the “inhibition (INH)” value in assay [1] came out at 100%. In assay [6], the “fold change (FC)” value came out at 3.6. Moreover, the Ratio IC50 in assay [7] turned out to be 1.3.
Compound `COc1c(O)c(OC)c(OC)c(C(=O)/C=C/c2ccccc2)c1O` [ISODIDYMOCARPIN] returned an IC50 in [9] of 11.1 µM.
On to `COc1ccc(/C=C/C(=O)c2c(O)c(OC)c(OC)c(OC)c2OC)cc1[N+](=O)[O-]`, for which the “inhibition (INH)” value in [1] is on record as 43%. Also, the “fold change (FC)” value in assay [10] is 1.2. This compound also showed an IC50 in assay [2] of 5.3 µM. Moreover, the outcome in [4] was inactive. Also, the inhibition in [3] was less than 30%.
Take `COc1c(O)c(C(=O)/C=C/c2cccc([N+](=O)[O-])c2)c(OC)c(OC)c1OC`: the “inhibition (INH)” value in assay [1] is 31%. Moreover, the results for the IC50 in [2] and in assay [4] were 4.4 µM and 26 µM, respectively. Moreover, the “Ratio IC50” value in assay [11] was 2.5.
In the case of `COc1ccc(/C=C/C(=O)c2cc(OC)c(OC)c(OC)c2)cc1N`, the IC50 in [5] was found to be 31 nM; in assay [8], 3.7 µM. The “inhibition (INH)” value in [1] is recorded as 100%. Moreover, the “fold change (FC)” value in [6] was found to be 3.6. In addition, the Ratio IC50 in assay [7] amounted to 1.
As for `COc1c(O)c(OC)c(C(=O)/C=C/c2ccccc2)c(O)c1OC` [PEDICIN], the IC50 in [12] worked out at 21.2 µM; in [8], 300 µM.
Turning to `COc1ccc(/C=C/C(=O)c2c(OC)c(OC)c(OC)c(OC)c2OC)cc1N`, in assay [1], the “inhibition (INH)” value came to 29%. In assay [3], the inhibition is less than 30%.
Take `COc1ccc(/C=C/C(=O)c2c(OC)c(OC)c(OC)c(OC)c2OC)cc1[N+](=O)[O-]`: in assay [1], the “inhibition (INH)” value is recorded as 19%. In addition, the inhibition in [3] was less than 30%.
Turning to `COc1cc(C(=O)/C=C/c2cccc([N+](=O)[O-])c2)cc(OC)c1OC`, the “inhibition (INH)” value in assay [1] was 29%. Further, the IC50 in assay [2] amounted to 0.4 µM; in assay [4], 26 µM. In addition, the “Ratio IC50” value in [11] came to 2.8.
For `COc1ccc(/C=C/C(=O)c2c(O)c(OC)c(OC)c(OC)c2OC)cc1O`, the “inhibition (INH)” value in [1] is on record as 49%. Further, the “fold change (FC)” value in assay [10] came out at 3.2. The Ratio IC50 in [7] amounted to 3.8. Further, the IC50 in [2] stood at 25 µM; in assay [8], 13 µM. For the same compound, the result in assay [4] was inactive.
`COc1ccc(/C=C/C(=O)c2c(O)c(OC)c(OC)c(OC)c2OC)cc1N`: in assay [1], the “inhibition (INH)” value is 40%. The “fold change (FC)” value in [10] was 2.9. Besides, the Ratio IC50 in assay [7] was 4.1. For the same compound, the IC50 in assay [2] was found to be 44 µM; in [8], 14 µM. Also, in [4], the result was inactive.
